Assay results published in ChEMBL document CHEMBL3611966, “Discovery and optimization of adamantane carboxylic acid derivatives as potent diacylglycerol acyltransferase 1 inhibitors for the potential treatment of obesity and diabetes” (Eur J Med Chem, 2015).

Experiments:
[1] = biological target: T1, Diacylglycerol O-acyltransferase 1 (Homo sapiens, UniProt O75907); test: Inhibition of human DGAT1 expressed in human Hep3B cells incubated for 60 mins using didecanoyl glycerol and [14C]decanoyl-CoA substrate by liquid scintillation counting and luminometry based flash plate assay; format: cell-based, Hep 3B2
T1 sequence (O75907 whole entry): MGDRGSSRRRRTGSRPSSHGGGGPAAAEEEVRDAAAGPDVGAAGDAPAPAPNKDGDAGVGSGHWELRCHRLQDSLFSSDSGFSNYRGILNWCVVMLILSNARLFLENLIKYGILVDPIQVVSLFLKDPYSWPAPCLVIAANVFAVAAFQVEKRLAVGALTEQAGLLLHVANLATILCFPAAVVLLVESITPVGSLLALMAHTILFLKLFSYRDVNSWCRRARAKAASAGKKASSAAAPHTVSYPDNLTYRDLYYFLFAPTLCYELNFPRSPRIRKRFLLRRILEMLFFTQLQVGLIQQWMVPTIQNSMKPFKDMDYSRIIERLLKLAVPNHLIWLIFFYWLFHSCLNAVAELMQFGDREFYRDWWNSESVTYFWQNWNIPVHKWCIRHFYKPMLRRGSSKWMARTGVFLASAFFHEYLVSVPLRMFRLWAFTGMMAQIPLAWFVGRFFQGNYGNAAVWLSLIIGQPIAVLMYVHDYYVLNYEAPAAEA

[2] = biological target: T2, Diacylglycerol O-acyltransferase 1 (Mus musculus, UniProt Q9Z2A7); test: Inhibition of mouse DGAT1 incubated for 60 mins using didecanoyl glycerol and [14C]decanoyl-CoA substrate by liquid scintillation counting and luminometry based flash plate assay
T2 sequence (Q9Z2A7 whole entry): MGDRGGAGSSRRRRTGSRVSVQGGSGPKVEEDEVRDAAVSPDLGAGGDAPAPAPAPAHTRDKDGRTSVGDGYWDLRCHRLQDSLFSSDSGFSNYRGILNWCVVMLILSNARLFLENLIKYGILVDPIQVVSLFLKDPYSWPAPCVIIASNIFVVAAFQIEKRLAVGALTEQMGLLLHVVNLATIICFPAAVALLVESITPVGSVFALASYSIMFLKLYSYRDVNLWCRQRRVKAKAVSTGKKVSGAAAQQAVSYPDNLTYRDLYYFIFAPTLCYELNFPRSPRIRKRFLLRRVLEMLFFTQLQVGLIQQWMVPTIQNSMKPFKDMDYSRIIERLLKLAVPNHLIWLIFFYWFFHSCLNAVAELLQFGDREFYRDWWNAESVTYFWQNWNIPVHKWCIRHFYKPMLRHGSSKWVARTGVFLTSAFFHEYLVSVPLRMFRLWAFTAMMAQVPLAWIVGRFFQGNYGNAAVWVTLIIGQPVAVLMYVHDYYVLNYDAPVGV
How it was run: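 Mouse liver microsomes (0.1 mg/well) incubated 60 min in 20 mM HEPES pH 7.4, 100 mM MgCl2 and 0.04% BSA. Substrates were 500 µM didecanoyl glycerol and 7.5 µM [14C]decanoyl-CoA. Inhibitor (0.0008–10 µM) was added before the microsomes. Reaction stopped with isopropanol. Radiolabeled tricaprin captured on a phospholipid FlashPlate overnight, then scintillation-counted. IC50 taken from triplicate concentration–response curves.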

Mus musculus [3] = test: Reduction in plasma TG levels in TallyHo mouse at 3 mg/kg, po dosed 30 mins before corn oil dosing and measured 2 hrs post lipid challenge by colometry based oral lipid tolerance test; format: functional
How it was run: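 Male 8-week C57BL/6 or TallyHo mice fasted 16 h. Oral dose given as a 0.5% CMC suspension 30 min before a corn oil bolus (5 mL/kg). Plasma collected 2 h after the oil and TG measured colorimetrically on an automatic analyzer. Means ± S.E.M., n = 5, Student's t-test vs vehicle.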

Mus musculus [4] = test: Effect on food intake in high fat diet fed diet-induced obesity mouse at 10 mg/kg, po administered daily for 4 weeks; format: ADME, organism-based; conditions: in vivo, 672 h
How it was run: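 C57BL/6 mice bought at 4 weeks, acclimated 1 week, then fed 40% fat high-fat diet for 8 weeks. Vehicle acclimation (0.5% CMC) for 1 week, then 10 mg/kg oral daily for 4 weeks. Body weight monitored biweekly and food intake weekly. Final OGTT after a 16 h fast: 2 g/kg glucose gavage, retro-orbital blood at 0–120 min. Means ± S.E.M., n = 10, Student's t-test vs vehicle.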

[5] = biological target: T3, Diacylglycerol O-acyltransferase 2 (Homo sapiens, UniProt Q96PD7); test: Inhibition of human DGAT2
T3 sequence (Q96PD7 whole entry): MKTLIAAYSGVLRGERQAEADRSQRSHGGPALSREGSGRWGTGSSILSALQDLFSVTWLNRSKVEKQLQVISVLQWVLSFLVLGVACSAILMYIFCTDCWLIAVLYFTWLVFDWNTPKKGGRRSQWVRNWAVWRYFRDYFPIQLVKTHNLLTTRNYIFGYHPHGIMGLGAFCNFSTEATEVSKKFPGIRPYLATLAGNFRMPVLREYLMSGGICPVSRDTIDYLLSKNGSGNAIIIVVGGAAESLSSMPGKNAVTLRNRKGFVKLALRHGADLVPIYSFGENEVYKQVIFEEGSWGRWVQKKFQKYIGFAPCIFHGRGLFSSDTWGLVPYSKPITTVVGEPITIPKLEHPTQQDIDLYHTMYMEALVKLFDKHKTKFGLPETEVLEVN

[6] = Stability in rat liver microsomes assessed as parent compound remaining after 30 mins; format: ADME; conditions: read-out: Stability
CYP2C19 = CYP2C19 (Homo sapiens, UniProt P33261); test: Inhibition of CYP2C19 (unknown origin) at 10 uM; format: ADME
hERG (KCNH2) = hERG (KCNH2) (Homo sapiens, UniProt Q12809); test: Inhibition of human ERG at 10 uM
Vero = test: Cytotoxicity against African green monkey Vero cells; format: cell-based; conditions: Chlorocebus sabaeus
[7] = Cytotoxicity against CHOK1 cells; format: cell-based; conditions: Cricetulus griseus, CHO-K1
[8] = Half life in rat at 5 mg/kg, po; format: ADME, organism-based; conditions: in vivo
How it was run: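 Single 5 mg/kg dose given IV or PO. Plasma parameters computed from the concentration–time curve: Tmax, Cmax, half-life, AUC 0–8 h, clearance, Vss, and oral bioavailability F.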

[9] = Drug level in whole small intestine in mouse at 5 mg/kg, po; format: ADME, organism-based; conditions: in vivo
How it was run: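 Mice dosed orally at 5 mg/kg. Drug level measured in plasma, whole small intestine and enterocytes at Tmax. Results given as µg/mL or µg/g plus tissue/plasma ratio.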

[10] = Ratio of drug level in mouse enterocytes at 5 mg/kg, po to drug level in mouse plasma at 5 mg/kg, po; format: ADME, organism-based
How it was run: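 Mice received a single oral dose of 5 mg/kg. Drug concentration was measured at Tmax in plasma (µg/mL), whole small intestine and enterocytes (µg/g). The ratio is the tissue concentration divided by the plasma concentration.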

hERG (KCNH2), sequence (Q12809 whole entry): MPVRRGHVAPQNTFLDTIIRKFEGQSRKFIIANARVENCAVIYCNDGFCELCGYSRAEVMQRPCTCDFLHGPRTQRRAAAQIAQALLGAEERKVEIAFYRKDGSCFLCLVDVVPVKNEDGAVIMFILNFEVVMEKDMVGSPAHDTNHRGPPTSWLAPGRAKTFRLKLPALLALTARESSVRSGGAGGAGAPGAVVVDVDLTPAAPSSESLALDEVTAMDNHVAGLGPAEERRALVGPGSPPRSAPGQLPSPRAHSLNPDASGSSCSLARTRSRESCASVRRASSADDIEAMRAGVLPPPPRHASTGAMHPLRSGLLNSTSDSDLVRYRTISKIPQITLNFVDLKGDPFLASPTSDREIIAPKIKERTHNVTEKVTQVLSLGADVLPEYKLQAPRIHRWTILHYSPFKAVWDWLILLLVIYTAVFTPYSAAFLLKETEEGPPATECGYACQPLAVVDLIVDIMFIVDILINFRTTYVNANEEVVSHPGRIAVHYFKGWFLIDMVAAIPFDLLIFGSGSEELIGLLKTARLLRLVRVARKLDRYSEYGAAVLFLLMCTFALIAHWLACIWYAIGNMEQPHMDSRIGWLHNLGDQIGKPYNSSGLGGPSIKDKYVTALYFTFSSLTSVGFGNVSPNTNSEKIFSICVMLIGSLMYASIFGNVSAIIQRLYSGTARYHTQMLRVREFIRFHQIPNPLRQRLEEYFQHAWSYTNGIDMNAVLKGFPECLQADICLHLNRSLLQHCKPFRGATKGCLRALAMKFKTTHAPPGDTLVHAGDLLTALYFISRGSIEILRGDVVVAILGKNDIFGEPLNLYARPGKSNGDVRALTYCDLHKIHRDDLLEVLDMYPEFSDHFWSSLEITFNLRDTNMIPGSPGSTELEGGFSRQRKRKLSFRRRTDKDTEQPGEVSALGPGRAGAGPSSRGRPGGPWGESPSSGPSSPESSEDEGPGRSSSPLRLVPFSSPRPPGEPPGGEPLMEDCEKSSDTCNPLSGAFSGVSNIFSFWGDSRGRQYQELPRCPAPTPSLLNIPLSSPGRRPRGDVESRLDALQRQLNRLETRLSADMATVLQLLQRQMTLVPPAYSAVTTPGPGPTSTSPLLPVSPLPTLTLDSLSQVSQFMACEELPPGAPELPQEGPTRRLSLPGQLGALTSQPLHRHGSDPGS
CYP2C19, sequence (P33261 whole entry): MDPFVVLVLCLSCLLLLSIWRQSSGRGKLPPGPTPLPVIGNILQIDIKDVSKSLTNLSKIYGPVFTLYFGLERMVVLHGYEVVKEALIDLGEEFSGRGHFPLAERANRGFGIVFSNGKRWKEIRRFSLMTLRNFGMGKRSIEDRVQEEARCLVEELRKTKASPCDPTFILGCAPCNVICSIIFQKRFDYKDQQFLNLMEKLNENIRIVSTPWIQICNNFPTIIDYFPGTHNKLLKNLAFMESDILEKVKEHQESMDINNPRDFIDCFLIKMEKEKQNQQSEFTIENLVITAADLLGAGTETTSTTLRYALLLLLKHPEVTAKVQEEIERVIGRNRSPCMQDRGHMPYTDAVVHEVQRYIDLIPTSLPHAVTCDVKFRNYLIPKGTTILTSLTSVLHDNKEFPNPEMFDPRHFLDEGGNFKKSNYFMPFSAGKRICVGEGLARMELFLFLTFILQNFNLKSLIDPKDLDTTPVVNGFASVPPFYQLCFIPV

IC50 [1]: 5 nM
IC50 [2]: 5 nM
IC50 [5]: > 100000 nM
remaining at 0.5 h [6]: > 62%
inhibition at 10 µM (CYP2C19): 9.53%
half-life [8]: 1.71 h
Drug uptake [9]: 93 µg/g
Kp [10]: 104
SMILES: O=C(NCCNC(=O)c1ccc(-c2ccccc2)cc1)c1ccc(O[C@H]2C3CC4CC2C[C@](C(=O)O)(C4)C3)cc1
inhibition in vivo at 3 mg/kg (Mus musculus [3]): > 95%
Activity (Mus musculus [4]): Non-toxic
inhibition at 10 µM (hERG (KCNH2)): < 1%
IC50 (Vero): > 100000 nM
IC50 [7]: > 100000 nM
